From PubChem
Only some compounds are listed: those with a hit (about 2.9% of all), similar ones and a draw of the others.
Insulin prom up = MIN6 insulin promoter up-regulation; hit rate 0.3% among 190,000; z-score at 5 µM; MIN6 insulin promoter-GFP reporter, high-content imaging; hits give high values;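 active = z-score above 3 at 5 µM with at least 500 cells counted in the well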
Autophagy mod = modulators of autophagy | calls only at 10 µM (by protocol) | MEF GFP-LC3 puncta imaging; test concentration mostly 10 µM | hit rate 0.98% among 190,000;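 active = percentage of spot-positive cells more than 3 SD above its plate mean, without a fluorescence outlier flag or 80% toxicity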;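 also: spot-positive cell cutoff set from DMSO-treated cells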
MT stabilize HCS = microtubule stabilization, imaging screen; HeLa tubulin immunostaining HCS, 24 h; share of cells brighter than vehicle mean+2SD; % tubulin-high responders, % at 10 µM; hit rate 0.83% among 200,000; AID 2205;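 active = plate Z-score above 3 for both tubulin-high and condensed-nucleus cell shares, with cell loss under 80%, at 10 µM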;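 also: anti alpha tubulin signal scored within the nucleus-defined area of each cell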
b-catenin transl = beta-catenin nuclear translocation modulation; AID 1665; nuclear translocation activity, % at 5 µM; hit rate 0.3% among 190,000; HeLa beta-catenin nuclear translocation, immunofluorescence imaging;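 active = nuclear translocation activity above 50% at 5 µM, with a well cell count of 50 or more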;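 also: per-cell ratio of nuclear to cytoplasmic median beta-catenin stain intensity; plate controls were DMSO negative control for no effect and GSK-3 inhibitor IX positive control for full effect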
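Test system: human HeLa cells, native beta-catenin. Compound dosing: 5 µM primary single dose, 0.1% DMSO, 0.02–20 µM confirmation series. Incubation: compound exposure 24 h at 37°C. Detection: beta-catenin immunostaining with DAPI counterstain, 20x imaging, 6 fields/well. Read-out basis: Nuclear/cytoplasmic beta-catenin signal ratio, % activation.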
Wee1 stabilizer = human Wee1 degradation inhibition, primary screen; HeLa Luc-Wee1K328M stability, luciferase luminescence; 100% = proteasome inhibitor MG132 effect; AID 1321; reporter increase, % at 5 µM; hit rate 1.2% among 220,000; P30291;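 active = activation above the mean of all tested compounds plus 3 SD, set per screening run, cut at about 8.8% in these data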;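 also: cells exposed to compound for 20 h before luminescence read; 0% = DMSO alone and 100% = MG132 at 30 µM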
Target sequence (P30291 whole entry K328M): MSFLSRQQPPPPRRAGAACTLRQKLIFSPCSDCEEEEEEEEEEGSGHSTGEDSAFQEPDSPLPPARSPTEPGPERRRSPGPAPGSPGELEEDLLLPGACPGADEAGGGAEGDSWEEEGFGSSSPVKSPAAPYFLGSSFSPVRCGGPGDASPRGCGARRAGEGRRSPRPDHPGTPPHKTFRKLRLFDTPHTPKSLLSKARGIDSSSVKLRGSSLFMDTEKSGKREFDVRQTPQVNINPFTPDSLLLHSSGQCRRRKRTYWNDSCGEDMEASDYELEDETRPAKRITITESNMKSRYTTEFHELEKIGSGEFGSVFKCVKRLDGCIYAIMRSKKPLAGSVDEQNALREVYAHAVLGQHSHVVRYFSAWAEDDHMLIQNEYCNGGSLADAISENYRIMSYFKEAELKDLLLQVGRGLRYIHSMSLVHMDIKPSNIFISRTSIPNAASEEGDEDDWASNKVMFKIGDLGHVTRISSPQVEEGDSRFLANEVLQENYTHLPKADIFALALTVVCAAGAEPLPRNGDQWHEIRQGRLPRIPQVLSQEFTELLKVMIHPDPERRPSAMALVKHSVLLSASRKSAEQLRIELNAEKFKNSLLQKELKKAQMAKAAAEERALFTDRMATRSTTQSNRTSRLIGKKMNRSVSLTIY
Wee1 stab conf = confirmation of human Wee1 degradation inhibitors. hit rate 4% among 1,100. shares compounds with Wee1 stabilizer. HeLa Luc-Wee1K328M degradation, luminescence; vehicle 0%, proteasome-blocked wells 100%. activation, % at 5 µM; in the data active = activation above about 8.9%
The depositor's hits bear a star; i = inactive; nt = not tested or not shown.

SMILES	Insulin prom up	Autophagy mod	MT stabilize HCS	b-catenin transl	Wee1 stabilizer	Wee1 stab conf
COc1ccc(OC)c(NC(=O)C(C)Oc2ccc(Br)cc2)c1 (stereo not given)	-0.01	i	5.5	1.3	2.7	nt
COc1ccc(NS(=O)(=O)c2cc(NC(=O)c3ccccc3F)ccc2N2CCCC2)cc1	0.53	nt	nt	-0.3	13.6*	-2.0
O=C(NCc1ccco1)/C(=C\c1ccco1)NC(=O)c1cccs1	0.08	i	2.1	-0.4	30.4*	3.9
Cc1csc2sc(-c3ccnc(SCC(=O)NCc4ccccc4)n3)c(C)c12	-0.48	nt	nt	1.2	14.0*	21.5*
CCOCCCn1c(=N)c(C(N)=S)cc2c(=O)n3cccc(C)c3nc21	-0.31	i	1.6	-0.6	-0.9	nt
O=C(NCc1ccccc1Cl)NCc1ccccc1Cl	0.17	nt	nt	0.4	0.3	nt
COc1ccc2cc(C3CC(c4ccco4)=NN3S(=O)(=O)c3ccccc3)c(Cl)nc2c1 (stereo not given)	-1.15	i	2.8	-1.0	16.5*	1.4
CC(=O)Nc1ccccc1OCc1cnc(Cl)s1	0.01	i	2.8	-4.0	-2.1	nt
C/C(=N\NS(=O)(=O)c1ccccc1)c1ccc2c(c1)OCCO2	-0.18	i	4.4	-0.6	7.4	nt
COc1ccc(C(C)=O)cc1COc1ccc(-n2cnnn2)cc1	0.34	i	2.7	-9.0	3.8	nt
O=C(N/N=C/c1ccc(Br)cc1)c1ccc(Br)o1	0.28	i	3.7	-1.2	-1.7	nt
Cc1cc(N2CCCC2)nc(N2C3CCC2CC(O)(c2ccc(F)cc2)C3)n1 (stereo not given)	nt	i	2.2	-2.8	16.4*	-3.0
CCc1ccc(CN(C)C(=O)CCc2nnc(COc3ccccc3)o2)cc1	0.05	i	1.7	-0.2	0.0	nt
O=C(Cc1ccc(Cl)cc1)Nc1ccc(S(=O)(=O)Nc2cnc3ccccc3n2)cc1	0.29	i	2.0	-0.3	11.5*	0.8
CCn1c(CSc2nc3ccccc3s2)nnc1SCC(N)=O	0.11	i	2.5	0.5	15.6*	1.9
CCOc1ccc(S(=O)(=O)N(C)c2ccc(OCC(=O)N3c4ccc(C)cc4C4CN(C)CCC43)cc2)cc1 (stereo not given)	nt	i	2.9	1.0	13.4*	0.2
Cc1noc(N)c1C1(O)C(=O)Nc2c(Cl)cc(Cl)cc21 (stereo not given)	0.04	i	3.0	-7.5	0.6	nt
O=C(NCc1ccco1)/C(=C\c1cccs1)NC(=O)c1cccs1	-0.12	i	1.8	0.7	3.5	nt
Oc1[nH]c2ccccc2c1C1=NCCCCC1	-0.45	i	3.6	2.3	-0.1	nt
S=C(Nc1ccccc1)N1CCN(Cc2ccccc2)CC1	nt	nt	nt	1.0	2.9	nt
COc1ccc(N(CC(=O)Nc2ccc(S(=O)(=O)N3CCCCC3)cc2)S(C)(=O)=O)cc1OC	0.32	i	2.4	-1.4	24.0*	0.0
O=C(CN1CCCCC1)NNc1nc(-c2ccccc2)c2cc(Br)ccc2n1	-0.73	nt	nt	-3.3	-2.5	nt
O=C(/C=C\Nc1ccc(Br)cc1)c1cccnc1	-0.11	i	6.5	-2.4	11.0*	-0.4
CCOCC(=O)Nc1ccccc1C(=O)O	0.71	i	3.3	-0.3	0.2	nt
Cc1ccc(C2OC3=C(C(=O)CC(C)(C)C3)C(N)=C2C#N)o1 (stereo not given)	1.16	i	3.0	-2.0	15.2*	3.3
SMILES	Insulin prom up	Autophagy mod	MT stabilize HCS	b-catenin transl	Wee1 stabilizer	Wee1 stab conf
CC1CCCCN1C(=O)CSc1nnc(-c2c[nH]c3ccccc23)o1 (stereo not given)	0.73	i	1.5	-0.7	12.6*	1.4
COc1ccccc1-c1nnc(SCC(=O)N2CCOCC2)o1	0.38	i	3.3	0.3	11.5*	3.3
Cc1ccc(C)c(S(=O)(=O)N2CC(=O)N(CCc3ccccc3)C(=O)C2)c1	0.36	i	3.0	-2.1	-1.7	nt
Cc1ccc(-n2nc(-c3ccccc3)cc2Nc2ccccc2N)cc1	0.42	i	3.6	0.9	11.1*	1.9
COCCN1C(=O)c2oc3ccccc3c(=O)c2C1c1cccc(O)c1 (stereo not given)	0.09	i	4.3	nt	0.8	nt
CC/S(C)=N/S(=O)(=O)c1ccc(C)cc1 (stereo not given)	0.49	i	3.4	-0.3	-2.4	nt
Cc1ccc(S(=O)(=O)NC(=O)Nn2c(C)nnc2C)cc1	-0.05	i	2.2	nt	-0.7	nt
COc1ccccc1NC(=O)N(Cc1cc2cc(OC)c(OC)cc2[nH]c1=O)CC1CCCO1 (stereo not given)	-0.74	i	1.2	-8.1	0.0	nt
OCCN(CCO)c1ncnc2c1sc1nc(N3CCOCC3)c3c(c12)CCCC3	nt	i	0.8	2.6	13.9*	1.3
Cc1ccc(S(=O)(=O)NCc2ccc(C(=O)NCCCN3CCC(Cc4ccccc4)CC3)cc2)cc1	-0.78	i	3.7	2.0	-0.1	nt
COc1cccc2cc(C(C)N(CCCN3CCOCC3)C(=S)Nc3cc(C)ccc3C)oc12 (stereo not given)	-0.88	i	1.3	-0.3	13.6*	2.6
CCC(=O)N1CC2(c3ccccc3)CN(C(=O)CC)CC(c3ccccc3)(C1)C2=O	-0.9	i	1.1	-0.2	12.0*	-0.5
COc1ccc(-c2csc(C)n2)cc1OC	0.42	i	2.4	nt	-2.4	nt
COc1cc(C=C2C(=O)OC(C)(C)OC2=O)ccc1OCC(=O)Nc1ccccc1	-0.21	i	4.3	-4.9	15.3*	3.2
